19 compounds from PubChem BioAssay can be followed below.

SMILES strings stand for the structures. Values without a mark were called inactive. Records with an inconclusive call do not appear. The source made the active and inactive calls.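 How the source made its calls, unless noted: active means viability increase at or above a cutoff of the median across tested compounds plus 3 SD (cut at about 8.5% in these data, passing the limit was not always enough); inconclusive means some gains above the cutoff, reason not given; inactive means the rest.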

Test [1] can be described thus: S. cerevisiae growth inhibition in permissive medium (OD615), pilot counter-assay for S. cerevisiae lifespan shortening project, permissive growth control (AID 705;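 active means growth inhibition above 25% in both replicates, a cutoff set 3 SD above the mean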). The following applies: OD615, 24 h, at 10 µM, hits give high values. The method in brief: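 assay system = Saccharomyces cerevisiae strain carrying genetically modified DeaD replicative-lifespan system | medium = SC raffinose/galactose permissive medium | dosing = 10 µM single dose, 0.25% DMSO | schedule = 24 h compound exposure at 30 °C after 4 h pre-growth | measured by = OD at 615 nm | read-out basis = growth inhibition from lowered OD615 after 24 h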

A short description of test [2]: S. cerevisiae growth inhibition in restrictive medium, OD615, pilot screen, restrictive growth control, yeast lifespan reduction project (AID 706;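 active means growth inhibition above a set limit, 3 SD over mean compound inhibition, in both replicates, cut at about 43% in these data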). As to conditions: OD615, 48 h, at 10 µM, hits give high values. Put shortly: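 Buffer or medium: CSMM-D glucose medium. Material: genetically modified Saccharomyces cerevisiae, DeaD replicative lifespan assay strain. Times: 48 h compound exposure at 30 °C. Measured by: optical density at 615 nm.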

Test [3] in a line: doxorubicin toxicity protection in MRP-1 cells – H69AR cells, CellTiter-Glo, duplicate, MRP-1 activator project, pilot screen (AID 807).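 Further: compound pretreatment 18-22 h then 72 h combined with doxorubicin; 0% = doxorubicin alone and 100% = vehicle without doxorubicin.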 The following applies: H69AR viability with doxorubicin, CellTiter-Glo luminescence; at 10 µM; hits give high values. In general terms: In ATP-based viability assays light output follows the ATP content of the culture.
A short description of test [4]: viability of HCT116 without oncogenic beta-catenin – human colon tumor cells, pilot screen (AID 823;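 active means cell viability at or below a set limit in both duplicate runs, the limit being the all-compound median minus 4 SD, cut at about 23% in these data, passing the limit was not always enough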;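 further: 0% = wells killed by 20 µM Hyamine and 100% = untreated DMSO cell wells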). As to conditions: HCT116 beta-catenin knockout viability, CellTiter-Glo, 60 h; at 10 µM; hits give low values.
The nature of test [5]: RAM pathway blockade in budding yeast – dse1pr::URA3 reporter, 5-FOA selection, pilot screen (AID 869;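 active means inhibition over a set limit, the all-compound mean plus 3 SD, in both replicate runs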;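 further: 0% = DMSO wells with no growth and 100% = 10 µM 1-NA-PP1 with full growth; RAM network block rescues cells from 5-FOA so hits raise OD615 growth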). The following applies: S. cerevisiae dse1pr::URA3 5-FOA growth, OD615, 2 d; at 10 µM; hits give high values; strain carries analog-sensitive mutant Cbk1 kinase.
Test [6] can be described thus: RAM signaling pathway blockade in yeast – S. cerevisiae, Pdr1DBD-CYC8 efflux-inhibited sensitized strain, primary screen (AID 1298;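 active means RAM network inhibition above 8.4% in each of two replicates, 3 SD over the compound average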;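 further: 0% = DMSO untreated cells without growth and 100% = 10 µM 1-NA-PP1 full growth; higher means more yeast growth rescued from 5-FOA killing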). The following applies: S. cerevisiae cbk1-as DSE1-URA3 strain, 5-FOA growth OD615, 2 d; at 50 µM; hits give high values.

As a reminder, the viability is a read-out of living cells in per cent, often relative to untreated cells. What is called inhibition is the change of the read-out against control, counted positive when it falls. With `CCOCCCNC(=O)C1CCC(CNS(=O)(=O)c2ccc(F)cc2)CC1` (centres undefined), the growth inhibition in test [1] was -7.63%; in test [2], 6.36%. Moreover, in test [3], the viability increase is -2.28%. In test [4], the viability was 95.5%. The inhibition in test [5] is 1.19%. The RAM network inhibition in test [6] is 7.28%.
As to `Cc1ccccc1-c1ccc(Nc2ccc(N3CCOCC3)cc2)nn1`, the growth inhibition in test [1] is -3.44%; in test [2], 15.8%. Besides, the viability increase in test [3] is -5.91%. The viability in test [4] was 81%. Moreover, the inhibition in test [5] is 0.46%. Also, the RAM network inhibition in test [6] was 2.5%.
For `CC(C)N(C(=O)C1CC(=O)OC12CCCCC2)C(C)C` (centres undefined), the growth inhibition in test [1] is 1.46%; in test [2], 3.32%. The viability increase in test [3] is -0.41%. Further, the viability in test [4] is 99.1%. For the same compound, the inhibition in test [5] was 1.32%. Further, in test [6], the RAM network inhibition was 0.1%.
For the compound `COCC(=O)NCc1nc2ccccc2[nH]1`, the growth inhibition in test [1] is -12.6%; in test [2], -0.605%. In test [3], the viability increase was -1.85%. Besides, the viability in test [4] is 105%. The inhibition in test [5] is 1.76%. Further, the RAM network inhibition in test [6] was 2.13%.
As to `Cc1nn(CC(=O)Nc2cccnc2N2CCOCC2)c(=O)c2ccccc12`, the growth inhibition in test [1] is -23.7%; in test [2], 1.05%. Further, the viability increase in test [3] was -2.18%. Besides, the viability in test [4] was 95%. Moreover, in test [5], the inhibition is 1.22%. Also, in test [6], the RAM network inhibition was 1.71%.
As to `Cc1cc(=O)n2[nH]c(C)c(-c3ccc(Cl)cc3)c2n1`, the growth inhibition is 3.86% in test [1] and -11.8% in test [2]. Also, the viability increase in test [3] is -5.81%. Besides, in test [4], the viability was 34.2%. The inhibition in test [5] was 2.29%. In test [6], the RAM network inhibition was 5.64%.
As for `O=C(CS(=O)(=O)c1cn(Cc2cccc(F)c2)c2ccccc12)N1CCCCC1`, the growth inhibition in test [1] was -12.9%; in test [2], -2.79%. Also, the viability increase in test [3] is -3.96%. Also, in test [4], the viability is 73.2%. Further, in test [5], the inhibition was 2.04%. For the same compound, in test [6], the RAM network inhibition was 3.64%.
In the case of `CCOc1ccccc1NC(=O)CSc1nnc(-c2cnccn2)n1C`, the growth inhibition is -24.8% in test [1] and -1.53% in test [2]. The viability increase in test [3] was -3.17%. In test [4], the viability is 91.8%. Moreover, in test [5], the inhibition is 3.12%. In addition, the RAM network inhibition in test [6] is 5.04%.
With `COc1cccc(-c2nnc(NC(=O)c3cccc(F)c3)o2)c1`, the growth inhibition is -12.9% in test [1] and 10.2% in test [2]. Moreover, the viability increase in test [3] was 0.12%. Also, the viability in test [4] was 15.9% (active). The inhibition in test [5] is 1.04%. Moreover, the RAM network inhibition in test [6] was 0.35%.
Turning to `CCC1CCCCN1C(=O)CSc1nc2c([nH]c3ccccc32)c(=O)n1C` (centres undefined), the growth inhibition was -5.5% in test [1] and -4.4% in test [2]. Further, in test [3], the viability increase is -8.15%. The viability in test [4] was 55.7%. Also, in test [5], the inhibition is 1.36%. Besides, the RAM network inhibition in test [6] is 3.27%.
As for `COc1ccc(N2CCN(C(=O)Cn3c(=O)[nH]c4ccsc4c3=O)CC2)cc1`, the growth inhibition in test [1] is -15.3%; in test [2], -12.4%. Besides, in test [3], the viability increase was -3.44%. The viability in test [4] is 99.7%. Further, the inhibition in test [5] is 0.99%. The RAM network inhibition in test [6] was 3.59%.
Regarding `CCOC(=O)c1ccccc1NC(=O)CC1Nc2ccccc2NC1=O` (centres undefined), the growth inhibition in test [1] was -2.62%; in test [2], -8.37%. Also, the viability increase in test [3] is -8.1%. Also, in test [4], the viability was 55.7%. Also, the inhibition in test [5] was 2.19%. For the same compound, the RAM network inhibition in test [6] is 6.39%.
Regarding `O=C(Nc1nn[nH]n1)c1cccc(Oc2ccccc2)c1`, the growth inhibition in test [1] is -18.5%; in test [2], 8.51%. In addition, the viability increase in test [3] was -0.81%. In test [4], the viability was 96.5%. In addition, the inhibition in test [5] is 3.22%. Besides, the RAM network inhibition in test [6] was 7.27%.
In the case of `COc1ccc(NC(=O)c2cncc(Br)c2)c(S(=O)(=O)N2CCOCC2)c1`, the figures for the growth inhibition in test [1] and in test [2] were -1.69% and 7.98%, respectively. Further, the viability increase in test [3] is -5.06%. For the same compound, the viability in test [4] was 98.3%. Further, the inhibition in test [5] was 2.21%. The RAM network inhibition in test [6] is 4.58%.
`CN1c2ccccc2-c2nc3ccccc3n2C1c1ccccn1` (centres undefined): the results for the growth inhibition in test [1] and in test [2] were -1.57% and -3.9%, respectively. Besides, the viability increase in test [3] is -3.85%. Besides, in test [4], the viability is 73.8%. Besides, the inhibition in test [5] was 0.56%. For the same compound, the RAM network inhibition in test [6] is 4.06%.
Take `O=C1C(Cl)=C(Nc2ccccc2O)C(=O)N1c1ccccc1`: the growth inhibition in test [1] is -42%; in test [2], -9.91%. Besides, in test [3], the viability increase is -6.15%. Further, the viability in test [4] was 81.7%. For the same compound, the inhibition in test [5] is 2.32%. The RAM network inhibition in test [6] is 5.61%.
On to `CC1CCCN(c2nc3c(c(=O)n(C)c(=O)n3C)n2Cc2ccccc2)C1` (centres undefined), for which the growth inhibition in test [1] was -0.33%; in test [2], -3.24%. For the same compound, the viability increase in test [3] is -2.17%. Further, the viability in test [4] is 85.9%. The inhibition in test [5] was 1.67%. Besides, the RAM network inhibition in test [6] is 1.56%.
Consider `COc1ccc(N2CC(O)=C(c3nc(C)cs3)C2=N)cc1`, for which the figures for the growth inhibition in test [1] and in test [2] were 8.87% and 5.31%, respectively. For the same compound, the viability increase in test [3] is -4.67%. Also, the viability in test [4] was 96.7%. Moreover, in test [5], the inhibition was 1.6%. Besides, in test [6], the RAM network inhibition was 3.27%.
In the case of `CCOC(=O)N1CCN(C(=O)CCc2nc3sc4c(c3c(=O)[nH]2)CCCC4)CC1`, the growth inhibition was -13.4% in test [1] and 2.66% in test [2]. Besides, in test [3], the viability increase is -2.68%. For the same compound, the viability in test [4] is 104%. Further, the inhibition in test [5] was 2.59%. Moreover, the RAM network inhibition in test [6] is 3.99%.
